Assay results from ChEMBL document CHEMBL1795259, “Thymol, benzofuranoid, and phenylpropanoid derivatives: anti-inflammatory constituents from Eupatorium cannabinum” (J Nat Prod, 2011).

What was measured:
Conditions in all cases: Neutrophil
[1] = Antiinflammatory activity in human neutrophils assessed as inhibition of fMLP/cytochalasin B-induced elastase release using MeO-Suc-Ala-Ala-Pro-Val-p-nitroanilide as elastase substrate at 10 ug/mL after 5 mins; format: functional
Method in brief: (§1)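 Neutrophils isolated from venous blood of healthy adult volunteers (20-28 y) by dextran sedimentation, Ficoll-Hypaque centrifugation and hypotonic erythrocyte lysis, >98% viable, kept in Ca2+-free HBSS pH 7.4 at 4 °C. Cells (6 × 10^5/mL) given 100 μM substrate, equilibrated 2 min at 37 °C, compound 5 min, then fMLP 100 nM/CB 0.5 μg/mL; A405 monitored continuously. Mean ± SEM, n = 3-4.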

[2] = Antiinflammatory activity in human neutrophils assessed as inhibition of fMLP/cytochalasin B-induced superoxide anion production at 10 ug/mL after 5 mins by spectrophotometer analysis; format: functional
Method in brief: (§2)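 Donor neutrophils (6 × 10^5/mL) prepared as for elastase, with 0.5 mg/mL ferricytochrome c and 1 mM Ca2+. Equilibrated 2 min at 37 °C, compound or DMSO 5 min, CB 1 μg/mL 3 min, then fMLP 100 nM 10 min. A550 monitored continuously with stirring. SOD (100 U/mL)-inhibitable reduction, ε = 21.1/mM/10 mm. Mean ± SEM, n = 3-4.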

[3] = Antiinflammatory activity in human neutrophils assessed as inhibition of fMLP/cytochalasin B-induced elastase release using MeO-Suc-Ala-Ala-Pro-Val-p-nitroanilide as elastase substrate after 5 mins; format: functional, cell-based; method in brief: as §1
[4] = Antiinflammatory activity in human neutrophils assessed as inhibition of fMLP/cytochalasin B-induced superoxide anion production after 5 mins by spectrophotometer analysis; format: functional, cell-based; method in brief: as §2

| SMILES | inhibition at 10 µg/mL [1] [%] | inhibition at 10 µg/mL [2] [%] | IC50 [3] [µM] | IC50 [4] [µM] |
| --- | --- | --- | --- | --- |
| C=C(COC(=O)/C(C)=C\C)c1ccc(C)cc1O | 23 | 20.3 | – | – |
| C=C(COC(=O)CC(C)C)c1ccc(C)cc1O | – | 39.6 | 18.3 | – |
| Cc1ccc2c(c1)OC(C)(O)C2=O (stereo not drawn) | 17.3 | 0.02 | – | – |
| CC(=O)C(=O)c1ccc(C)cc1O | 37.3 | 10.1 | – | – |
| C/C=C(\C)C(=O)Oc1cc(C)ccc1C1(COC(C)=O)CO1 (stereo not drawn) | – | – | 25.8 | 8.32 |
| C=C(COC(C)=O)c1ccc(C)cc1OC(=O)/C(C)=C/C | 36.6 | – | – | 8.5 |
| C/C=C(\C)C(=O)Oc1cc(C)ccc1C(C)COC(C)=O (stereo not drawn) | 21.6 | – | – | 18.4 |
| C=C(CO)c1ccc(C)cc1O | 1.86 | 2.67 | – | – |
| C=C(COC(=O)C(C)C)c1ccc(C)cc1O | – | 32.7 | 16.1 | – |
| COC(C)(COC(=O)C(C)C)c1ccc(C)cc1O (stereo not drawn) | 30 | – | – | 8.19 |
| C/C=C(/C)C(=O)OCC(C)(OC)c1ccc(C)cc1O (stereo not drawn) | 13.6 | 14.7 | – | – |
| C/C=C(/C)C(=O)OCC(O)(COC(C)=O)c1ccc(C)cc1O (stereo not drawn) | – | – | 6.27 | 13.1 |
| Cc1ccc2c(c1)OC1OC3(CCC21O)c1ccc(C)cc1OC3O (stereo not drawn) | 13 | 4.37 | – | – |
| CC(=O)c1ccc(CO)cc1O | – | – | 6.38 | 8.13 |
| C/C=C(/C)C(=O)O[C@@H]1Oc2cc(C)ccc2[C@@]1(C)O (relative stereo) [EUPATOBENZOFURAN] | – | 37.1 | 11.3 | – |
| O=c1ccc2ccccc2o1 [COUMARIN] | 23.8 | 8.5 | – | – |
| C=C(C)c1cc2cc(C(C)=O)c(O)cc2o1 [EUPARIN] | 12.6 | 13.7 | – | – |
| O=c1cc(N2CCOCC2)oc2c(-c3ccccc3)cccc12 [LY-294002] | – | – | 1.98 | 1.09 |
| C=C1CC[C@]2(C)CC[C@]3(C)[C@H](CC[C@@H]4[C@@]5(C)CC[C@H](OC(C)=O)C(C)(C)[C@@H]5CC[C@]43C)[C@H]2[C@@H]1C [TARAXASTEROL ACETATE] | 4.73 | 0.68 | – | – |
